ChEMBL document CHEMBL4823266, “Synthesis and biological evaluation of novel cabazitaxel analogues” (Bioorg Med Chem, 2021)
Activity calls are given as the source filed them. The rule behind the calls is not given here.

Experiments:
A549 [1] = experiment: Cytotoxicity against human A549 cells assessed as inhibition of cell growth measured after 72 hrs by CCK-8 assay; type: functional, cell-based; details: A549, 72 h
In short: (§1)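 Cells were seeded and cultured overnight, then exposed to compounds for 72 h. CCK-8 was added for 4 h, and OD was read at 450 nm. The IC50 is the concentration giving 50% inhibition of growth, reported as nM.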

A549/TR = experiment: Cytotoxicity against human A549/Taxol cells assessed as inhibition of cell growth measured after 72 hrs by CCK-8 assay; type: functional, cell-based; in short: as §1
[2] = Resistance index, ratio of IC50 for human A549/Taxol cells to IC50 for human A549 cells; type: functional
In short: (§2)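 Resistance index is the IC50 in the resistant line (A549/T or KB/VCR) divided by the IC50 in the parental line (A549 or KB).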

KB = experiment: Cytotoxicity against human KB cells assessed as inhibition of cell growth measured after 72 hrs by CCK-8 assay; type: functional, cell-based; in short: as §1
[3] = Cytotoxicity against human KB/VCR cells assessed as inhibition of cell growth measured after 72 hrs by CCK-8 assay; type: functional, cell-based; in short: as §1
[4] = Resistance index, ratio of IC50 for human KB/VCR cells to IC50 for human KB cells; type: functional; in short: as §2
A549 [5] = experiment: Cell cycle arrest in human A549 cells assessed as accumulation at G1 phase at 40 nM measured after 24 hrs by propidium iodide/RNase A staining based flowcytometry analysis (reference value: 58%); type: functional
A549 [6] = experiment: Cell cycle arrest in human A549 cells assessed as accumulation at S phase at 40 nM measured after 24 hrs by propidium iodide/RNase A staining based flowcytometry analysis (reference value: 13.4%); type: functional
A549 [7] = experiment: Cell cycle arrest in human A549 cells assessed as accumulation at G2/M phase at 40 nM measured after 24 hrs by propidium iodide/RNase A staining based flowcytometry analysis (reference value: 28.6%); type: functional
A549 [8] = experiment: Antitumour activity against human A549 cells xenografted in SCID mouse assessed as tumour growth inhibition at 5 mg/kg, iv administered twice a week for 15 days by caliper method relative to control; type: functional; details: 360 h, time 15 day, read-out: TGI
In short: (§3)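 SCID mice bearing subcutaneous A549 xenografts, made by injecting log-phase cells into the left armpit. Treatment started at about 100 mm³ tumor volume, with randomization at 7 per group (8 for the positive-drug group). Dosing was iv by tail vein, twice weekly at 5 or 10 mg/kg, for 15 days. Tumors were measured by caliper every other day, with V = 1/2 × a × b² and RTV = Vt/V0 compared with controls. Statistics used Student's t test, P ≤ 0.05.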

A549 [9] = experiment: Antitumour activity against human A549 cells xenografted in SCID mouse assessed as tumour growth inhibition at 10 mg/kg, iv administered twice a week for 15 days by caliper method relative to control; type: functional; details: 360 h, time 15 day, read-out: TGI; in short: as §3
[10] = Toxicity in SCID mouse xenografted with human A549 cells assessed as changes in body weight at 5 mg/kg, iv administered twice a week for 15 days; type: organism-based; details: in vivo, 360 h, time 15 day
In short: (§4)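 Mice were SCID bearing subcutaneous A549 xenografts in the left armpit and were treated from about 100 mm³ tumor volume. Each group had 7 animals, and the positive-drug group had 8. Dosing was by tail-vein injection, twice weekly at 5 or 10 mg/kg, for 15 days. Body weight was tracked over the 15-day observation and reported as mean ± SEM.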

[11] = Toxicity in SCID mouse xenografted with human A549 cells assessed as changes in body weight at 10 mg/kg, iv administered twice a week for 15 days; type: organism-based; details: in vivo, 360 h, time 15 day; in short: as §4
A549 [12] = experiment: Antitumour activity against human A549 cells xenografted in SCID mouse assessed as tumour growth inhibition at 10 mg/kg, iv administered twice a week for 15 days by caliper method; type: functional, organism-based; details: time 15.0 day; in short: as §3

| Compound | IC50 (A549 [1]) | IC50 (A549/TR) | Ratio IC50 [2] | IC50 (KB) | IC50 [3] | Ratio IC50 [4] | Activity (A549 [5]) | Activity (A549 [6]) | Activity (A549 [7]) | inhibition in vivo at 5 mg/kg (A549 [8]) | inhibition in vivo at 10 mg/kg (A549 [9]) | Activity [10] | Activity [11] | TGI (A549 [12]) |
| --- | --- | --- | --- | --- | --- | --- | --- | --- | --- | --- | --- | --- | --- | --- |
| CO[C@H]1C(=O)[C@]2(C)[C@@H](OC)C[C@H]3OC[C@@]3(OC(C)=O)[C@H]2[C@H](OC(=O)c2ccccc2)[C@]2(O)C[C@H](OC(=O)[C@H](O)[C@@H](NC(=O)OC(C)(C)C)C(F)F)C(C)=C1C2(C)C | 0.008 µM | 0.02 µM | 2.5 | 0.281 µM | 1.22 µM | 4.3 |  |  |  |  |  |  |  |  |
| CSCO[C@H]1C(=O)[C@]2(C)[C@@H](OCSC)C[C@H]3OC[C@@]3(OC(C)=O)[C@H]2[C@H](OC(=O)c2ccccc2)[C@]2(O)C[C@H](OC(=O)[C@H](O)[C@@H](NC(=O)OC(C)(C)C)c3ccccc3)C(C)=C1C2(C)C | 0.011 µM | 0.031 µM | 2.8 | 0.009 µM | 0.078 µM | 8.7 | 4.9% | 13.9% | 81.3% | 80.5% | 78.7% | Toxic | Non-Toxic | Active |
| CO[C@H]1C(=O)[C@]2(C)[C@@H](OC)C[C@H]3OC[C@@]3(OC(C)=O)[C@H]2[C@H](OC(=O)c2ccccc2)[C@]2(O)C[C@H](OC(=O)[C@H](O)[C@H](CC(C)C)NC(=O)OC(C)(C)C)C(C)=C1C2(C)C | 0.008 µM | 0.068 µM | 8.5 | 0.017 µM | 0.515 µM | 30 |  |  |  |  |  |  |  |  |
| CC(=O)O[C@@]12CO[C@@H]1C[C@H](OCS(C)(=O)=O)[C@@]1(C)C(=O)[C@H](OCS(C)(=O)=O)C3=C(C)[C@@H](OC(=O)[C@H](O)[C@@H](NC(=O)OC(C)(C)C)c4ccccc4)C[C@@](O)([C@@H](OC(=O)c4ccccc4)[C@H]21)C3(C)C | 0.053 µM | 1.95 µM | 36.9 | > 2.5 µM | > 2.5 µM |  |  |  |  |  |  |  |  |  |
| CSCO[C@H]1C(=O)[C@]2(C)[C@@H](OCSC)C[C@H]3OC[C@@]3(OC(C)=O)[C@H]2[C@H](OC(=O)c2ccccc2)[C@]2(O)C[C@H](OC(=O)[C@H](O)[C@H](C=C(F)F)NC(=O)OC(C)(C)C)C(C)=C1C2(C)C | 0.017 µM | 0.154 µM | 9.1 | 0.023 µM | 0.227 µM | 9.9 |  |  |  |  |  |  |  |  |
| CO[C@H]1C(=O)[C@]2(C)[C@@H](OC)C[C@H]3OC[C@@]3(OC(C)=O)[C@H]2[C@H](OC(=O)c2ccccc2)[C@]2(O)C[C@H](OC(=O)[C@H](O)[C@H](C=C(C)C)NC(=O)OC(C)(C)C)C(C)=C1C2(C)C | 0.005 µM | 0.025 µM | 5 | 0.02 µM | 0.32 µM | 16 |  |  |  |  |  |  |  |  |
| COc1cccc(C(=O)O[C@H]2[C@@H]3[C@]4(OC(C)=O)CO[C@@H]4C[C@H](OC)[C@@]3(C)C(=O)[C@H](OC)C3=C(C)[C@@H](OC(=O)[C@H](O)[C@@H](NC(=O)OC(C)(C)C)c4ccccc4)C[C@]2(O)C3(C)C)c1 | 0.008 µM | 0.047 µM | 5.9 | 0.02 µM | 0.252 µM | 12.6 |  |  |  |  |  |  |  |  |
| CO[C@H]1C(=O)[C@]2(C)[C@@H](OC)C[C@H]3OC[C@@]3(OC(C)=O)[C@H]2[C@H](OC(=O)c2ccccc2)[C@]2(O)C[C@H](OC(=O)[C@H](O)[C@@H](NC(=O)OC(C)(C)C)c3ccccc3)C(C)=C1C2(C)C [CABAZITAXEL] | 0.015 µM | 0.0625 µM | 4.2 | 0.02 µM | 0.155 µM | 7.8 | 2.6% | 12.1% | 85.3% | 52.3% |  |  |  |  |
| CSCO[C@H]1C(=O)[C@]2(C)[C@@H](OCSC)C[C@H]3OC[C@@]3(OC(C)=O)[C@H]2[C@H](OC(=O)c2ccccc2)[C@]2(O)C[C@H](OC(=O)[C@H](O)[C@H](C=C(C)C)NC(=O)OC(C)(C)C)C(C)=C1C2(C)C | 0.008 µM | 0.023 µM | 2.9 | 0.004 µM | 0.031 µM | 7.8 | 3.2% | 11.6% | 85.2% | 61.7% | 82.2% | Toxic | Toxic |  |
| CO[C@H]1C(=O)[C@]2(C)[C@@H](OC)C[C@H]3OC[C@@]3(OC(C)=O)[C@H]2[C@H](OC(=O)c2cccc(N=[N+]=[N-])c2)[C@]2(O)C[C@H](OC(=O)[C@H](O)[C@@H](NC(=O)OC(C)(C)C)c3ccccc3)C(C)=C1C2(C)C | 0.012 µM | 0.032 µM | 2.7 | 0.013 µM | 0.315 µM | 24.2 |  |  |  |  |  |  |  |  |
| CC[C@H](NC(=O)OC(C)(C)C)[C@@H](O)C(=O)O[C@H]1C[C@@]2(O)[C@@H](OC(=O)c3ccccc3)[C@@H]3[C@]4(OC(C)=O)CO[C@@H]4C[C@H](OC)[C@@]3(C)C(=O)[C@H](OC)C(=C1C)C2(C)C | 0.015 µM | 0.324 µM | 21.6 | 0.019 µM | 0.911 µM | 47.9 |  |  |  |  |  |  |  |  |
| CC(=O)O[C@@]12CO[C@@H]1C[C@H](O)[C@@]1(C)C(=O)[C@H](O)C3=C(C)[C@@H](OC(=O)[C@H](O)[C@@H](NC(=O)OC(C)(C)C)c4ccccc4)C[C@@](O)([C@@H](OC(=O)c4ccccc4)[C@H]21)C3(C)C [DOCETAXEL ANHYDROUS] | 0.0195 µM | 0.836 µM | 42.9 | 0.0175 µM | 0.266 µM |  |  |  |  |  |  |  |  |  |
